PP5 primary – blocks human protein phosphatase 5 activity; purified PP5c, OMFP substrate fluorescence; P53041; inhibition, % at 6.7 µM; 320,000 tested, 0.18% active; AID 1987;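 active = inhibition above the campaign's mean inhibition across all tested compounds plus 3 SD, cut at about 9.5% in these data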;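 also: 0% = DMSO only and 100% = 100 µM cantharidin control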
DNA FID counter – counter-screen for HCV NS3 helicase inhibitors: DNA intercalator displacement | 290,000 tested, 0.17% active | DNA fluorescent intercalator displacement, fluorescence | inhibition, % at 7.9 µM | AID 1845; in the data active = inhibition above about 37%;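 also: 0% = vehicle and 100% = reference compound; higher means more ethidium bromide displaced from hairpin DNA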
PP1 counter – blocks human PP1-alpha phosphatase, a PP5 counter-screen | inhibition, % at 6.7 µM | 320,000 tested, 0.9% active | AID 2235 | purified PP1alpha, OMFP fluorescence;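 active = inhibition above the mean inhibition of all tested compounds plus 3 SD, computed separately for each screening campaign, cut at about 15% in these data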
Target sequence (P62136 whole entry, looked up): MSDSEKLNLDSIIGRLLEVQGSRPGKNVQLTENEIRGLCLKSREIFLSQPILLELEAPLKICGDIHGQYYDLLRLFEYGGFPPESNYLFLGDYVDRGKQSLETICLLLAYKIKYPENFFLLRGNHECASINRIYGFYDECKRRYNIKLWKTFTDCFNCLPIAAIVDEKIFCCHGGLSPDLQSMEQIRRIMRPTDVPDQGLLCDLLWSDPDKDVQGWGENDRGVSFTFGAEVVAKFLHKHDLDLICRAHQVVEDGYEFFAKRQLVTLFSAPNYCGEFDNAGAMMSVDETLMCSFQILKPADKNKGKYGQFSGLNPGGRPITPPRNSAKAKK
HIF activator – HIF pathway transcriptional activation; U2OS HRE-luciferase reporter, luminescence; normalized: DMSO 0%, desferrioxamine 100%; activation, % at 7.5 µM (by protocol); 300,000 tested, 0.32% active; AID 1910;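 active = mean activation of at least 10% of the iron chelator positive control signal, with at least half of replicates also reaching 10%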
NS3 helicase inh – inhibitors of Hepatitis C virus NS3 helicase; inhibition, % at 10.9 µM; NS3 helicase DNA unwinding, Cy5 molecular beacon fluorescence; 290,000 tested, 0.56% active; AID 1800;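 active = inhibition above the mean of all tested compounds plus 3 SD, set per campaign, cut at about 35% in these data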;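 also: 0% = DMSO wells and 100% = thioflavine S control wells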
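Control set: DMSO versus 110 µM thioflavine S; Material: NS3 helicase fragment of HCV; Measured by: Cy5 fluorescence at 0 and 60 min, beacon hairpin quenching; Read-out basis: percent inhibition from t60/t0 fluorescence ratio; Times: reaction time 60 min, 25 °C; Repeats: single replicate; Compound dosing: single dose, 10.9 µM nominal final, DMSO 0.8% final.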
PP1 confirm – human PP1 phosphatase inhibition, confirmation; shares compounds with PP1 counter; purified PP1alpha, OMFP substrate fluorescence; inhibition, % at 6.7 µM; 1,900 tested, 52% active; AID 2358;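 active = mean PP1 inhibition above a set limit taken from the earlier primary screen, cut at about 15% in these data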
PP5 counter – counter-screen for PP1 inhibitors: human PP5 phosphatase inhibition; inhibition, % at 6.7 µM; AID 2360; shares compounds with PP1 counter; purified PP5c, OMFP fluorescence; 1,900 tested, 4% active;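 active = mean PP5 inhibition over triplicate wells above about 9.5% taken from the earlier PP1 screen, limit read from the data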
Numbers without * were called inactive. This is a sample that favours compounds with a hit; in the whole collection about 1.9% have one here.

Screening COc1ccc(C(=O)CCC(=O)NC2=NCCS2)cc1 returned PP5 primary -1, DNA FID counter -2, PP1 counter -4 and NS3 helicase inh 7.
Cc1ccc(OCC(=O)NCCCNC(=O)c2ccco2)cc1 was read as PP5 primary 0, DNA FID counter -6, PP1 counter -2, HIF activator -3 and NS3 helicase inh -5.
COc1cc(/C=C2\SC(=S)N(CCCCC(=O)O)C2=O)ccc1OS(=O)(=O)c1ccc(C)cc1 was read as PP5 primary 1, PP1 counter 31*, HIF activator 0, PP1 confirm 29* and PP5 counter 3.
For COCCCNC(=O)C1=CCN(S(=O)(=O)c2ccc(C)cc2)CC1 the results were PP5 primary -1, DNA FID counter -10, PP1 counter 1, HIF activator 0 and NS3 helicase inh 4.
For O=C(O)c1cc(-c2ccc(Cl)c(Cl)c2)n(-c2ccc(F)cc2)n1 the results were PP5 primary 0, DNA FID counter -25, PP1 counter 53*, HIF activator -2, NS3 helicase inh 18, PP1 confirm 49* and PP5 counter -5.
`O=C1CC(Nc2ccccc2)C(=O)N1c1ccc(N2CCOCC2)cc1` (stereo not given) gave PP5 primary 0, DNA FID counter -4, PP1 counter -2 and NS3 helicase inh 3.
Cc1cccc2c1-c1sc(C(=O)Nc3nccs3)cc1CO2 was read as PP5 primary 1, DNA FID counter -7, PP1 counter 21*, HIF activator 4, NS3 helicase inh 25, PP1 confirm 3 and PP5 counter -3.
`CCCOc1ccc(C2C(C(=O)c3cc4ccccc4o3)=C(O)C(=O)N2c2cc(C)on2)cc1` (stereo not given) gave PP5 primary 1, DNA FID counter -46, PP1 counter 27*, HIF activator -1, NS3 helicase inh 18, PP1 confirm 34* and PP5 counter 2.
For Cc1ccc(C)c(S(=O)(=O)N2CCCC2CNC(=O)C(=O)NCc2ccccc2C)c1 (stereo not given) the results were PP5 primary 1, PP1 counter -5 and HIF activator 0.
Screening Cc1cccc(N2CCN(C(=O)CC(NC(=O)c3ccccc3)c3ccccc3)CC2C)c1 (stereo not given) returned PP5 primary 3, DNA FID counter -36, PP1 counter 20*, HIF activator 0, NS3 helicase inh -2, PP1 confirm -2 and PP5 counter -3.
`OCCNc1nc2ccccc2nc1NCCO` gave PP5 primary -2, DNA FID counter 0, PP1 counter -4, HIF activator 0 and NS3 helicase inh 3.
For CCOC(=O)CSc1nc(C2CC2)cc(-c2ccc(Cl)cc2)c1C#N the results were PP5 primary 1, DNA FID counter -4, PP1 counter 3, HIF activator 0 and NS3 helicase inh -2.
Cc1ccc(C)c(C(C)NC(=O)C2C3CCC(O3)C2C(=O)O)c1 (stereo not given) was read as PP5 primary 82*, DNA FID counter 13, PP1 counter 80*, HIF activator 0, NS3 helicase inh 9, PP1 confirm 33* and PP5 counter 43*.
`COC(=O)c1oc2ccccc2c1NC(=O)/C=C/C(=O)O` gave PP5 primary 0, DNA FID counter -6, PP1 counter -7, HIF activator 0 and NS3 helicase inh -6.
For CCc1nc(SCc2ccc(C(=O)OC)o2)c2c(=O)n(C)c(=O)n(C)c2n1 the results were PP5 primary 4, DNA FID counter -3, PP1 counter -4, HIF activator 0 and NS3 helicase inh -3.
For CCC(C)c1nc2ccsc2c(N2CCOC2=O)c1-c1ccccc1 (stereo not given) the results were PP5 primary 2, PP1 counter 0 and HIF activator 0.
CCc1noc(C)c1C(=O)N(CC)CC(=O)NCc1ccc(Cl)cc1 was read as PP5 primary -2 and PP1 counter 0.
O=C(c1cc(-c2cccc(Cl)c2)nc2ccccc12)N1CCN(c2ccccn2)CC1 was read as PP5 primary 2, DNA FID counter -41, PP1 counter -2, HIF activator 0 and NS3 helicase inh -12.
Screening CCOC(=O)Cc1cc(=O)n2[nH]c(-c3ccc(C)cc3)cc2n1 returned PP5 primary -3, DNA FID counter -11, PP1 counter 18*, HIF activator 0, NS3 helicase inh 20, PP1 confirm 10 and PP5 counter 1.
Screening S=c1[nH]nc(-c2cc(-c3ccccc3)n[nH]2)n1/N=C/c1c(Cl)cccc1Cl returned PP5 primary 9.6*, DNA FID counter -10, PP1 counter 18*, HIF activator 0, NS3 helicase inh -2, PP1 confirm 27* and PP5 counter -2.
`C=CCn1c(O)c(C2=c3ccccc3=NC2=O)s/c1=N/c1nccs1` gave PP5 primary 1, DNA FID counter 1, PP1 counter 23*, HIF activator 0, NS3 helicase inh 34, PP1 confirm 24* and PP5 counter 1.
CCOC(=O)c1cc(-c2ccncc2)nc2c1c(C)nn2C was read as PP5 primary 1, DNA FID counter -12, PP1 counter -1, HIF activator 0 and NS3 helicase inh -4.
O=[N+]([O-])c1ccc(N2CCCCC2)c(Cl)c1N1CCCCC1 was read as PP5 primary 1, DNA FID counter 3, PP1 counter 47*, HIF activator 0, NS3 helicase inh 5, PP1 confirm -2 and PP5 counter -3.
`CC[C@H](C)[C@@H](C(=O)NCCCCCCCCCCC(=O)N1CCN(C(=O)OC(C)(C)C)CC1)n1cc(CCCCN=C(NC(=O)OC(C)(C)C)NC(=O)OC(C)(C)C)nn1` gave PP5 primary 5, PP1 counter 19*, PP1 confirm 30* and PP5 counter 2.
O=C(O)C1C2CCC(O2)C1C(=O)Nc1ccc(O)cc1 (stereo not given) was read as PP5 primary 43*, DNA FID counter 4, PP1 counter 27*, NS3 helicase inh 6, PP1 confirm 5 and PP5 counter 18*.
Screening CC(=O)C1=C(O)C(=O)N(Cc2ccccc2)C1c1cccc([N+](=O)[O-])c1 (stereo not given) returned PP5 primary 0, DNA FID counter -10, PP1 counter 0, HIF activator 1 and NS3 helicase inh 10.
For CCC(CO)NCc1ccc(OCC(=O)Nc2cccc(C(F)(F)F)c2)c(OC)c1 (stereo not given) the results were PP5 primary 1, DNA FID counter 19, PP1 counter 0 and NS3 helicase inh -13.
